Measured values of several laboratories.
Each line is one published result; the experiments were not run side by side.
Target: Megakaryocyte-associated tyrosine-protein kinase (MATK, Homo sapiens, UniProt P42679)
Sequence (P42679 1-507, as in one of the studies): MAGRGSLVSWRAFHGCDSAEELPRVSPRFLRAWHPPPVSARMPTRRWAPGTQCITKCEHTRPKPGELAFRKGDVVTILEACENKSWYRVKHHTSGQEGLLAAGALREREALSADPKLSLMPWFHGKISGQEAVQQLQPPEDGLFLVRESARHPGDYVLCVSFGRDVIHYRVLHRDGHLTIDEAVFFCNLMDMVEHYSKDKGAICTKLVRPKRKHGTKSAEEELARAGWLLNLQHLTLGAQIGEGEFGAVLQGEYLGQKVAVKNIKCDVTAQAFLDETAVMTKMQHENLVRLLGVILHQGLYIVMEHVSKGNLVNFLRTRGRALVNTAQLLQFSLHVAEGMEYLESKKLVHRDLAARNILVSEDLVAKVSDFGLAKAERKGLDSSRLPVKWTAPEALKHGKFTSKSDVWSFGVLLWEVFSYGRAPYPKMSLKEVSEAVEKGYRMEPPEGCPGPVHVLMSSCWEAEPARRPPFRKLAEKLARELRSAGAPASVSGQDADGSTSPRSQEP

SMILES | assay | conditions | quantity | result
Cn1cncc1[C@](O)(COc1ccc(C#N)cc1-c1ccc(OC(F)(F)F)cc1)c1ccc(C#N)cc1 | cell-free assay, competition with immobilised ligand | 1 µM | remaining binding | 98%
Cn1cc(-c2cc(F)cc(N3CCn4c(cc5c4CCCC5)C3=O)c2CO)cc(Nc2ccc(N3CCN(C4COC4)CC3)cn2)c1=O | enzyme activity, inhibitor | 0.1 µM | inhibition | 9%
COc1ncccc1-c1cnn2ccc(N3CCN(C(=O)OC(C)C)CC3)nc12 | binding, competition with immobilised ligand | 1 µM | remaining binding | 46%
Cc1nn(C)cc1-c1nc2c(N3CCN(Cc4ccc(Cl)cc4)CC3)c(Cl)cnc2[nH]1 | binding, competition with immobilised ligand | 1 µM | remaining binding | 82%
O=c1[nH]c2ccccc2n1C1CCN(Cc2ccc(-c3[nH]c4cc5ncnc5cc4nc3-c3ccccc3)cc2)CC1 | cell-free assay | 0.5 µM | remaining signal | 102%
Cn1cc(-c2cccc(N3CCc4c(sc5c4CC(C)(C)C5)C3=O)c2CO)cc(Nc2ccncn2)c1=O | enzyme activity, inhibitor | 1 µM | inhibition | 4%
Nc1ncc(-c2nc(N3CCOCC3)nc(N3CCOCC3)n2)c(C(F)F)n1 | binding, competition with immobilised ligand | 10 µM | remaining binding | 100%
CC(C)(C)c1cc(C=C(C#N)C#N)cc(Br)c1O | enzyme activity, inhibitor | 0.5 µM | remaining activity | 102%
COc1cc(Nc2ncc(F)c(Nc3ccc4c(n3)NC(=O)C(C)(C)O4)n2)cc(OC)c1OC | binding, competition with immobilised ligand | 10 µM | inhibition | 70%
